Laboratory results from ChEMBL document CHEMBL4689842, “EUbOPEN Chemogenomics Library wave 1” (2021).

Legend:
Format in all cases: toxicity, cell-based
Fibroblast [1] = assay: Incucyte cell viability with human fibroblast; conditions: 10 µM, compound concentration 10 uM; also: filed as whole numbers so only -1 and 0 and 1 occur
HEK-293T = assay: Incucyte cell viability with HEK293T; conditions: human, 10 µM, compound concentration 10 uM; also: filed as whole numbers so only -1 and 0 and 1 occur
U2OS = assay: Incucyte cell viability with U2OS; conditions: human, 10 µM, compound concentration 10 uM; also: filed as whole numbers so only -1 and 0 and 1 occur
Fibroblast [2] = assay: Multiplex assay against human fibroblast
Procedure, shortened: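 Cells stained live at seeding with Hoechst33342, BioTracker Green Microtubule Cytoskeleton Dye, MitoTracker Red and Annexin V Alexa Fluor 680 were imaged on a CQ1 microscope at 37°C and 5% CO2 after compound addition. Their classification by CellPathfinder machine-learning gating ran from Hoechst high-intensity objects versus normal cells, to healthy, pyknosed or fragmented nuclei among normal cells, to mitotic or apoptotic among pyknosed cells. Tubulin, mitochondrial-mass and membrane-permeability phenotypes are per cents of healthy-nucleus cells.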

[3] = 0 h, replicate number 1, timepoint 0 hours
[4] = 6 h, replicate number 1, timepoint 6 hours
[5] = 12 h, replicate number 1, timepoint 12 hours
[6] = 18 h, replicate number 1, timepoint 18 hours
[7] = 24 h, replicate number 1, timepoint 24 hours
[8] = 12 h, 1 µM, compound concentration 1 uM, replicate 1
[9] = 12 h, 1 µM, compound concentration 1 uM, replicate 2
[10] = 12 h, 10 µM, compound concentration 10 uM, replicate 1
[11] = 12 h, 10 µM, compound concentration 10 uM, replicate 2
[12] = 24 h, 1 µM, compound concentration 1 uM, replicate 1
[13] = 24 h, 1 µM, compound concentration 1 uM, replicate 2
[14] = 24 h, 10 µM, compound concentration 10 uM, replicate 1
[15] = 24 h, 10 µM, compound concentration 10 uM, replicate 2

## CC(C)(C)c1cnc(CSc2cnc(NC(=O)C3CCNCC3)s2)o1 [BMS-387032]
Fibroblast [1]; [3]
  Growth Rate: 0
Fibroblast [1]; [4]
  Growth Rate: 0
Fibroblast [1]; [5]
  Growth Rate: 0
Fibroblast [1]; [6]
  Growth Rate: 0
Fibroblast [1]; [7]
  Growth Rate: 0
HEK-293T; [4]
  Growth Rate: 0
HEK-293T; [5]
  Growth Rate: 0
HEK-293T; [6]
  Growth Rate: 0
HEK-293T; [7]
  Growth Rate: 0
U2OS; [3]
  Growth Rate: 0
U2OS; [4]
  Growth Rate: 1
U2OS; 6 h, replicate number 2, timepoint 6 hours
  Growth Rate: 0
U2OS; [5]
  Growth Rate: 0
U2OS; [6]
  Growth Rate: 0
U2OS; [7]
  Growth Rate: 0
Fibroblast [2]; [8]
  Population Apoptotic (%): 75%
  Population Fragmented Nuclei (%): 25%
  Population Healthy Nuclei (%): 56%
  Population Hoechst High Intensity Objects (%): 12%
  Population Membrane Permeable-Phenotype (%): 10%
  Population Mitochondria Different-Phenotype (%): 10%
  Population Mitotic Cells (%): 24%
  Population Normal (%): 87%
  Population Pyknosed Nuclei (%): 18%
  Population Tubulin-Different-Phenotype (%): 11%
  Total Cell Count: 199
Fibroblast [2]; [9]
  Population Apoptotic (%): 50%
  Population Fragmented Nuclei (%): 58%
  Population Healthy Nuclei (%): 33%
  Population Hoechst High Intensity Objects (%): 37%
  Population Membrane Permeable-Phenotype (%): 5%
  Population Mitochondria Different-Phenotype (%): 5%
  Population Mitotic Cells (%): 50%
  Population Normal (%): 62%
  Population Pyknosed Nuclei (%): 7%
  Population Tubulin-Different-Phenotype (%): 0%
  Total Cell Count: 82
Fibroblast [2]; [10]
  Population Apoptotic (%): 75%
  Population Fragmented Nuclei (%): 28%
  Population Healthy Nuclei (%): 54%
  Population Hoechst High Intensity Objects (%): 8%
  Population Membrane Permeable-Phenotype (%): 1%
  Population Mitochondria Different-Phenotype (%): 21%
  Population Mitotic Cells (%): 24%
  Population Normal (%): 91%
  Population Pyknosed Nuclei (%): 17%
  Population Tubulin-Different-Phenotype (%): 32%
  Total Cell Count: 207
Fibroblast [2]; [11]
  Population Apoptotic (%): 54%
  Population Fragmented Nuclei (%): 58%
  Population Healthy Nuclei (%): 19%
  Population Hoechst High Intensity Objects (%): 26%
  Population Membrane Permeable-Phenotype (%): 0%
  Population Mitochondria Different-Phenotype (%): 50%
  Population Mitotic Cells (%): 45%
  Population Normal (%): 73%
  Population Pyknosed Nuclei (%): 21%
  Population Tubulin-Different-Phenotype (%): 40%
  Total Cell Count: 69
Fibroblast [2]; [12]
  Population Apoptotic (%): 54%
  Population Fragmented Nuclei (%): 30%
  Population Healthy Nuclei (%): 47%
  Population Hoechst High Intensity Objects (%): 12%
  Population Membrane Permeable-Phenotype (%): 6%
  Population Mitochondria Different-Phenotype (%): 4%
  Population Mitotic Cells (%): 45%
  Population Normal (%): 87%
  Population Pyknosed Nuclei (%): 21%
  Population Tubulin-Different-Phenotype (%): 10%
  Total Cell Count: 197
Fibroblast [2]; [13]
  Population Apoptotic (%): 62%
  Population Fragmented Nuclei (%): 51%
  Population Healthy Nuclei (%): 32%
  Population Hoechst High Intensity Objects (%): 35%
  Population Membrane Permeable-Phenotype (%): 5%
  Population Mitochondria Different-Phenotype (%): 5%
  Population Mitotic Cells (%): 37%
  Population Normal (%): 65%
  Population Pyknosed Nuclei (%): 15%
  Population Tubulin-Different-Phenotype (%): 5%
  Total Cell Count: 80
Fibroblast [2]; [14]
  Population Apoptotic (%): 65%
  Population Fragmented Nuclei (%): 34%
  Population Healthy Nuclei (%): 48%
  Population Hoechst High Intensity Objects (%): 8%
  Population Membrane Permeable-Phenotype (%): 4%
  Population Mitochondria Different-Phenotype (%): 29%
  Population Mitotic Cells (%): 34%
  Population Normal (%): 91%
  Population Pyknosed Nuclei (%): 17%
  Population Tubulin-Different-Phenotype (%): 54%
  Total Cell Count: 196
Fibroblast [2]; [15]
  Population Apoptotic (%): 62%
  Population Fragmented Nuclei (%): 44%
  Population Healthy Nuclei (%): 18%
  Population Hoechst High Intensity Objects (%): 31%
  Population Membrane Permeable-Phenotype (%): 0%
  Population Mitochondria Different-Phenotype (%): 62%
  Population Mitotic Cells (%): 37%
  Population Normal (%): 68%
  Population Pyknosed Nuclei (%): 37%
  Population Tubulin-Different-Phenotype (%): 50%
  Total Cell Count: 63

## CCOc1cc2ncc(C#N)c(Nc3ccc(OCc4cccc(F)c4)c(Cl)c3)c2cc1NC(=O)/C=C/CN(C)C [HKI-357]
Fibroblast [1]; [3]
  Growth Rate: 0
Fibroblast [1]; [4]
  Growth Rate: 0
Fibroblast [1]; [5]
  Growth Rate: 0
Fibroblast [1]; [6]
  Growth Rate: 0
Fibroblast [1]; [7]
  Growth Rate: 0
HEK-293T; [3]
  Growth Rate: 0
HEK-293T; [4]
  Growth Rate: 0
HEK-293T; [5]
  Growth Rate: 0
HEK-293T; [6]
  Growth Rate: 0
HEK-293T; [7]
  Growth Rate: 0
U2OS; 0 h, replicate number 2, timepoint 0 hours
  Growth Rate: 0
U2OS; [4]
  Growth Rate: 0
U2OS; [5]
  Growth Rate: 0
U2OS; [6]
  Growth Rate: 0
U2OS; [7]
  Growth Rate: 0
Fibroblast [2]; [8]
  Population Apoptotic (%): 72%
  Population Fragmented Nuclei (%): 21%
  Population Healthy Nuclei (%): 60%
  Population Hoechst High Intensity Objects (%): 14%
  Population Membrane Permeable-Phenotype (%): 7%
  Population Mitochondria Different-Phenotype (%): 7%
  Population Mitotic Cells (%): 27%
  Population Normal (%): 85%
  Population Pyknosed Nuclei (%): 18%
  Population Tubulin-Different-Phenotype (%): 11%
  Total Cell Count: 223
Fibroblast [2]; [9]
  Population Apoptotic (%): 33%
  Population Fragmented Nuclei (%): 60%
  Population Healthy Nuclei (%): 31%
  Population Hoechst High Intensity Objects (%): 34%
  Population Membrane Permeable-Phenotype (%): 4%
  Population Mitochondria Different-Phenotype (%): 9%
  Population Mitotic Cells (%): 66%
  Population Normal (%): 65%
  Population Pyknosed Nuclei (%): 8%
  Population Tubulin-Different-Phenotype (%): 13%
  Total Cell Count: 107
Fibroblast [2]; [10]
  Population Apoptotic (%): 76%
  Population Fragmented Nuclei (%): 42%
  Population Healthy Nuclei (%): 37%
  Population Hoechst High Intensity Objects (%): 13%
  Population Membrane Permeable-Phenotype (%): 15%
  Population Mitochondria Different-Phenotype (%): 12%
  Population Mitotic Cells (%): 23%
  Population Normal (%): 86%
  Population Pyknosed Nuclei (%): 20%
  Population Tubulin-Different-Phenotype (%): 46%
  Total Cell Count: 368
Fibroblast [2]; [11]
  Population Apoptotic (%): 37%
  Population Fragmented Nuclei (%): 61%
  Population Healthy Nuclei (%): 20%
  Population Hoechst High Intensity Objects (%): 46%
  Population Mitochondria Different-Phenotype (%): 26%
  Population Mitotic Cells (%): 62%
  Population Normal (%): 53%
  Population Pyknosed Nuclei (%): 17%
  Population Tubulin-Different-Phenotype (%): 78%
  Total Cell Count: 170
Fibroblast [2]; [12]
  Population Apoptotic (%): 57%
  Population Fragmented Nuclei (%): 23%
  Population Healthy Nuclei (%): 57%
  Population Hoechst High Intensity Objects (%): 15%
  Population Membrane Permeable-Phenotype (%): 6%
  Population Mitochondria Different-Phenotype (%): 3%
  Population Mitotic Cells (%): 42%
  Population Normal (%): 84%
  Population Pyknosed Nuclei (%): 18%
  Population Tubulin-Different-Phenotype (%): 5%
  Total Cell Count: 238
Fibroblast [2]; [13]
  Population Apoptotic (%): 60%
  Population Fragmented Nuclei (%): 59%
  Population Healthy Nuclei (%): 33%
  Population Hoechst High Intensity Objects (%): 31%
  Population Membrane Permeable-Phenotype (%): 13%
  Population Mitochondria Different-Phenotype (%): 4%
  Population Mitotic Cells (%): 40%
  Population Normal (%): 68%
  Population Pyknosed Nuclei (%): 7%
  Population Tubulin-Different-Phenotype (%): 18%
  Total Cell Count: 97
Fibroblast [2]; [14]
  Population Apoptotic (%): 73%
  Population Fragmented Nuclei (%): 44%
  Population Healthy Nuclei (%): 42%
  Population Hoechst High Intensity Objects (%): 19%
  Population Membrane Permeable-Phenotype (%): 5%
  Population Mitochondria Different-Phenotype (%): 7%
  Population Mitotic Cells (%): 26%
  Population Normal (%): 80%
  Population Pyknosed Nuclei (%): 12%
  Population Tubulin-Different-Phenotype (%): 39%
  Total Cell Count: 409
Fibroblast [2]; [15]
  Population Apoptotic (%): 63%
  Population Fragmented Nuclei (%): 69%
  Population Healthy Nuclei (%): 19%
  Population Hoechst High Intensity Objects (%): 45%
  Population Membrane Permeable-Phenotype (%): 4%
  Population Mitochondria Different-Phenotype (%): 23%
  Population Mitotic Cells (%): 36%
  Population Normal (%): 54%
  Population Pyknosed Nuclei (%): 10%
  Population Tubulin-Different-Phenotype (%): 66%
  Total Cell Count: 193
